Compounds with a hit are over-represented: about 4.3% of the library has one in this group of screens.
Beta2AR agonist: agonists of human beta-2 adrenergic receptor inducing internalization; P07550; Am2.2-beta2AR cells, FAP receptor internalization, flow cytometry; response, % (test concentration not listed); hit rate 0.43% among 340,000;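 active = response above a set limit, near 3 SD of response in nonfluorescent compounds, cut at about 42% in these data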
MC4R antagonist: human MC4R antagonism in cAMP assay. hit rate 0.48% among 360,000. inhibition, % at 6.5 µM. MC4R-expressing cells, MTII-stimulated cAMP, LANCE TR-FRET. P32245;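 active = inhibition above its plate's cutoff, the mean of tested wells on that plate plus 3 SD, cut at about 29% in these data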;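 also: 0% = Melanotan II alone and 100% = Melanotan II plus saturating MCL0020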
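System: U2OS cells stably expressing human melanocortin 4 receptor (MC4R). Reagent: Melanotan II challenge after compound preincubation. Doses: 6.5 µM. Times: 30-min compound, 1-h challenge, 1-h detection, room temperature. Measured by: TR-FRET with Eu-cAMP and labeled anti-cAMP, 671 nm. Replicates: singlicate.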
MC4R ag barr: activates human MC4R beta-arrestin recruitment; AID 540308; hit rate 0.98% among 360,000; activation, % at 8.9 µM; U2OS MC4R beta-arrestin complementation, luminescence; percent of melanotan II response, DMSO zero; P32245;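 active = activation above a per-plate cutoff, the mean activation of sample wells on that plate plus 3 SD, cut at about 8% in these data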
TAAR1 antag: antagonists of human TAAR1 | Q96RJ0 | CHO RD-HGA16 TAAR1, Fluo-8 calcium fluorescence, antagonist | inhibition, % at 3 µM | hit rate 1.5% among 360,000 | AID 624466;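 active = inhibition above a per-plate cutoff, the mean inhibition of test compounds on that plate plus 3 SD, cut at about 49% in these data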;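 also: 0% = DMSO plus EC80 beta-PEA response and 100% = DMSO alone without agonist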
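Material: RD-HGA16 CHO cells with stable hTAAR1 and Gα16; Dosing: single nominal final test compound concentration of 3 µM; Schedule: seeding 17-24 h prior, 75-min 37 °C, 30-min RT dye loading; Detection: kinetic Fluo-8 calcium fluorescence measurement; Measure: % inhibition from peak post-agonist over basal fluorescence ratio; Benchmarks: vehicle and agonist controls.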
HTR2A ag: mouse HTR2A agonism via beta-arrestin recruitment. P35363. activation, % at 7.6 µM. AID 624169. CHO-K1 mHTR2A beta-arrestin complementation, luminescence; percent of 30 µM serotonin response. hit rate 0.66% among 360,000;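 active = activation above a run cutoff, the mean activation of all tested compounds plus 3 SD, cut at about 14% in these data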;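 also: 0% = plate median of compound wells and 100% = 30 µM serotonin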
Target sequence (P35363 whole entry, looked up): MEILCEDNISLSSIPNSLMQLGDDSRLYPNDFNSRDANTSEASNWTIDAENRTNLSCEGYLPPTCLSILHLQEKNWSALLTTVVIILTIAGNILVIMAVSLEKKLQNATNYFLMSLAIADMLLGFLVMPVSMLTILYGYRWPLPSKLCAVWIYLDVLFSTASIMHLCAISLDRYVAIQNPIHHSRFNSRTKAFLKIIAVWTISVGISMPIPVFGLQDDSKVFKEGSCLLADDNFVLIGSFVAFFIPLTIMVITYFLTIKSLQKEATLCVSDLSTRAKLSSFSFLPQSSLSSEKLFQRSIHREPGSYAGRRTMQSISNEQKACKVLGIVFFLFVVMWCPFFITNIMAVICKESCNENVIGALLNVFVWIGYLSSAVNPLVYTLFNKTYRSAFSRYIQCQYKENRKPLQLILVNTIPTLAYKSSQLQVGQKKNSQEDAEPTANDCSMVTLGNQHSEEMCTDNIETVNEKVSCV
TAAR1 agonist: agonists of human TAAR1; hit rate 0.99% among 360,000; CHO RD-HGA16 TAAR1, Fluo-8 calcium fluorescence; vehicle wells 0%, saturating PEA agonist 100%; activation, % at 3 µM;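 active = activation above the mean activation of all test compounds in the run plus 3 SD, cut at about 38% in these data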
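Test system: RD-HGA16 (CHO) cells co-expressing Gα16 and hTAAR1 | Doses: Single dose, 3 µM | Schedule: 17-24 h seeding, 75 min 37 °C dye, 30 min RT | Evaluation: % activation from peak over basal fluorescence ratio, DMSO-to-PEA scaled | Technique: Kinetic Fluo-8 calcium fluorescence | Benchmarks: Low control DMSO, high control PEA (EC100)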
Numbers without * were called inactive; i = inactive; / = no result shown.

SMILES | Beta2AR agonist | MC4R antagonist | MC4R ag barr | TAAR1 antag | HTR2A ag | TAAR1 agonist
O=[N+]([O-])c1ccc(O)c(/C=N/Nc2ccccn2)c1 | 8 | -5 | 3 | 73* | 2 | 45*
CC(C)=CCc1c(O)cc2oc3c(CC=C(C)C)c(O)c(O)c(CC=C(C)C)c3c(=O)c2c1O | 21 | 8 | 2 | 58* | 7 | 4
CCCCN1C(=O)/C(=C/C=C2\Oc3ccccc3N2CC)SC1=S | i | -1 | -2 | 90* | 7 | 180*
COc1ccccc1NC(=O)Nc1nc(CC(=O)NCc2ccc(F)cc2)cs1 | 18 | 7 | 0 | 52* | 0 | 14
COCCCNC(=O)C[C@H]1C[C@@]2(C(=O)OC)C(=C[C@H](C3CCCC3)O[C@@H]2C)N(Cc2ccccc2)C1=O | / | / | / | -30 | / | 0
CC(Oc1cccc(Cl)c1)C(=O)Nc1ccc(S(=O)(=O)NC2=NCCCCC2)cc1 (configuration not stated) | 5 | 2 | 0 | 13 | 8 | 40*
COc1ccc(/C=C/C(=O)c2ccc(NC(=O)c3cccs3)cc2)cc1OC | 11 | 3 | 0 | 53* | 1 | 43*
O=c1[nH]c(/C=C/c2ccccn2)nc2ccccc12 | -2 | 2 | 1 | 5 | 0 | 1
CC(=O)Nc1ccc(S(=O)(=O)Nc2ccc(-n3cnnn3)cc2)cc1 | -4 | 9 | 2 | 8 | -3 | 1
CC1CCC(C(C)C)C(OCC(O)CNC(C)c2ccccc2)C1 (configuration not stated) | 18 | 9 | 8.3* | -7 | 3 | 37
N=C1/C(=C\c2coc3ccc(O)cc3c2=O)C(=O)N=C2SC=CN12 | -6 | -14 | -1 | 41 | -2 | 48*
COC(=O)[C@]12C[C@H](CC(=O)NCCC(C)C)C(=O)N(Cc3ccc4c(c3)OCO4)C1=C[C@H](COCc1ccccc1)O[C@@H]2C | / | / | / | -32 | / | -2
COc1ccc(CCNC(=O)Cc2ccc(OC)c(OC)c2)cc1OC | 5 | 10 | -1 | -35 | 1 | 8
CCOC(=O)C1=C(C(=O)OCC)C2N(Cc3ccc(Br)cc3)c3ccccc3[C@@]23C[C@@H](C(=O)OC)N(S(=O)(=O)c2ccc(Br)cc2)C3=N1 (some centres not stated) | / | / | / | -14 | / | 0
CC12CC3CC(C1)CC(C(=O)NNC(=O)c1ccncc1)(C3)C2 | -2 | -1 | -1 | 1 | -5 | 3
Cc1c(C)c2c(OCC(=O)NCC3CCC(C(=O)O)CC3)cc3c(c2oc1=O)CCC(C)(C)O3 (configuration not stated) | / | 5 | 0 | -18 | 2 | 0
O=c1[nH]c(=S)[nH]c2c1[C@H](CCc1cccc(Cl)c1)O[C@H](C1CC1)C2 | / | / | / | -12 | -3 | 3
Cc1ccc(S(=O)(=O)N(CC(=O)Nc2cccc(N(C)S(C)(=O)=O)c2)c2ccc(Cl)c(Cl)c2)cc1 | 6 | 3 | -1 | 19 | -3 | 1
COc1ccc(OC)c(NC(=O)c2nc(S(=O)(=O)Cc3ccccc3)ncc2Cl)c1 | 38 | -22 | -4 | 52* | -10 | 1
O=C(Nc1ccc(C(=O)O)cc1)/C(=C\C=C\c1ccccc1)NC(=O)c1ccccc1Br | 8 | -10 | 0 | 59* | 2 | 2
Cc1ccc(S(=O)(=O)N2CCN(C(=O)COC(=O)/C=C/c3ccc(F)cc3)CC2)c(C)c1 | -4 | 5 | -1 | -3 | -1 | 4
COc1ccc(OC)c(N(CC(=O)NCCSCc2ccc(C)cc2)S(C)(=O)=O)c1 | -5 | -6 | 0 | 2 | 3 | 3
Cc1nc(-c2cccc(NC(=O)c3cccc(S(=O)(=O)N4CCCC4)c3)c2)cs1 | 29 | 16 | -1 | 53* | -10 | 9
CN1c2ccsc2/C(=N/Nc2ccc(F)cc2)CS1(=O)=O | -1 | 7 | -1 | 29 | -5 | 44*
COc1ccc(NC(=O)C[C@H]2C(=O)N(Cc3ccccc3)C[C@@H]2C)cc1 | / | 1 | 0 | -13 | 0 | 0
SMILES | Beta2AR agonist | MC4R antagonist | MC4R ag barr | TAAR1 antag | HTR2A ag | TAAR1 agonist
CC(O)(c1ccc(F)c(F)c1)c1nc(-c2ccncc2)cs1 (configuration not stated) | / | 6 | -1 | -5 | -2 | -1
Cc1ccc(-n2nnnc2-c2nc3ccccc3s2)cc1 | -3 | 12 | 8.7* | 4 | 0 | 1
CC(=O)Nc1cccc(-c2nc3ccccc3[nH]2)c1 | -23 | -1 | -2 | 10 | -2 | 4
CCCCCCCCN1C(=O)[C@H](CC(=O)N2CCN(C(=O)OCC)CC2)C[C@@]2(C(=O)OC)CCCCC=C12 | / | / | / | -7 | -4 | -2
CCc1nnc(NC(=O)C2c3ccccc3Oc3ccccc32)s1 | 5 | 8 | 2 | -24 | -4 | 51*
COc1cccc(CNC(=O)Cc2csc(NC(=O)Nc3ccccc3OC)n2)c1 | 8 | 1 | -1 | 50* | 3 | 11
O=C(N/N=C/c1cccc(Cl)c1Cl)Nc1ccccc1 | 9 | 1 | 0 | 4 | 0 | 15
CC(C)NS(=O)(=O)c1ccc(Br)c(C(=O)OC(C)C(=O)NC2CCCCC2C)c1 (configuration not stated) | 12 | 9 | 0 | -4 | -11 | 5
O=C1C(Cc2ccccc2)S/C(=N/N=C/c2ccco2)N1c1ccccc1 (configuration not stated) | 4 | 7 | 8.4* | 17 | 2 | 29
Cc1cc2c(cc1C)NC(=O)CC(C(F)(F)C(F)(F)C(F)(F)F)=N2 | -1 | 8 | 8.7* | -13 | 1 | 0
COc1ccc(C=NN=C2c3ccccc3-c3ccccc32)cc1O | -16 | 12 | -2 | 11 | 2 | 5
Cc1ccc(OCC(=O)NN=C2c3ccccc3-c3ccccc32)cc1 | 7 | -4 | 8.6* | -7 | 2 | 6
Cc1cc2oc(=O)cc(CSc3nc(N)cc(N)n3)c2cc1C(C)C | -1 | -17 | 1 | 22 | -1 | 20
Cc1ccc(CNCc2cc3c(C(C)(C)C)nn(-c4ccccc4)c3[nH]c2=O)cc1 | 12 | 13 | 8.9* | -13 | -10 | 13
O=C1c2ccccc2/C(=C\c2ccc3[nH]ccc3c2)N1c1ccccc1 | -1 | 0 | -2 | 27 | -8 | 7
Clc1ccc(N=c2ssnc2Cl)cc1 | 1 | 0 | -2 | 18 | 1 | 46*
CCCCc1c(-c2ccccc2OC)ncn1Cc1cccc(-c2ccccc2)c1 | / | / | / | 51* | 3 | 8
COC(=O)C1=C(C)N(Cc2ccc(C(F)(F)F)cc2)C(=NCc2ccccc2)NC1c1cccc(C(F)(F)F)c1 (configuration not stated) | / | / | / | 29 | / | 18
CC(C)CC(=O)/C(=C\c1ccc(Cl)cc1Cl)n1cncn1 | 47* | 21 | -1 | / | 1 | /
N#CCN(CC#N)C(=O)C1c2ccccc2Oc2ccccc21 | -5 | 3 | 0 | 7 | 3 | 3

Screening data deposited in PubChem BioAssay by several laboratories.
